Compound activity (PubChem BioAssay)
TRPC4 block: TRPC4 (mouse) channel inhibition. B-score at 10 µM. HEK293 TRPC4beta/mu-opioid, DAMGO-evoked Fluo4 calcium flux; hits give low values. 300,000 tested, 0.39% active;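 active = B-score over 3 SD under the library average, no early fluorescence shift, positive overall ratio signal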
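material = TRPC4beta/mu-opioid receptor HEK293 cell line | probe or stimulus = sequential submaximal and maximal DAMGO stimulation | compound dosing = one concentration per compound | measured by = Fluo4 Ca2+ flux fluorescence | evaluation = integrated fluorescence ratio relative to baseline, converted to per-well B score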
TRPC4 PAM: TRPC4 (mouse) allosteric potentiation. Q9QUQ5. HEK293 TRPC4beta/mu-opioid, DAMGO EC20, Fluo-4 Ca2+ flux; hits give high values. B-score at 10 µM. 310,000 tested, 0.42% active. AID 2227;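 active = B-score of calcium response area above 5 SD of library B-scores, with initial fluorescence ratio within 5 SD of library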;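 note: B-score of integrated fluorescence ratio over time as area under calcium response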
TRPC6 inh: blocks the mouse TRPC6 cation channel; Q61143; HEK293-TRPC6, membrane potential dye, ACh-evoked depolarization; hits give low values; B-score at 10 µM; 310,000 tested, 1.1% active; AID 2553;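 active = B-score under library mean minus 3 SD, initial fluorescence not abnormally high, positive integrated signal ratio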;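 note: B-score derived from integrated fluorescence ratio over the kinetic read; more negative B-score means stronger inhibition of depolarization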
TRPC4 agonist: opens the mouse TRPC4 cation channel; B-score at 10 µM; AID 2237; 310,000 tested, 0.49% active; Q9QUQ5; HEK293 TRPC4beta/mu-opioid, Fluo4 calcium fluorescence; hits give high values;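 active = B-score above 5 SD of library B-scores, and initial fluorescence ratio not above library mean plus 5 SD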;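 note: positive B-score marks a calcium rise read as TRPC4 activation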
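System: HEK293 cells stably co-expressing mouse TRPC4beta and mu-opioid receptor; Schedule: Fluo4 dye loading 45 min at room temperature, 110 s recording; Detection: Fluo4 fluorescence, kinetic; Evaluation: B-scored integrated calcium fluorescence ratio; Controls: buffer (low) and maximal DAMGO (high).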
TRPC6 act: activates the mouse TRPC6 cation channel | 310,000 tested, 0.13% active | HEK293-TRPC6 membrane potential dye fluorescence; hits give high values | B-score at 10 µM | Q61143;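 active = B-score of the integrated fluorescence ratio above library mean plus 3 SD, and starting fluorescence ratio within library mean plus 5 SD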;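 note: higher score means more depolarization so channel activation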
TRPC4 sel inh 2: second selectivity test of TRPC6 inhibitors: effect on mouse TRPC4; shares compounds with TRPC6 inh; HEK293 TRPC4/MOR, membrane potential dye fluorescence; channel activated by saturating DAMGO dose; AID 2776; inhibition, % at 10 µM; 920 tested, 42% active;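 active = compounds whose fluorescence signal differed from control wells by over 3 SD, either direction, in both duplicate plates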
TRPC4 spec: tests whether TRPC6 inhibitors also affect mouse TRPC4 | 920 tested, 61% active | HEK293 TRPC4/mu-opioid, membrane potential fluorescence | activity change, negative = inhibition, % at 10 µM | shares compounds with TRPC6 inh | AID 2777;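 active = rise or fall in signal beyond 3 SD of buffer-only wells in both replicate plates, either sign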;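 note: integrated kinetic ratio of fluorescence range over baseline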
HEK293 MPD ctr 2-1: parental HEK293 nonspecific activity of TRPC6 inhibitors, second screen. shares compounds with TRPC6 inh. parental HEK293 membrane potential dye fluorescence; maximal acetylcholine challenge after compound addition. signal change vs control, % at 10 µM. 920 tested, 31% active;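 active = membrane potential signal moving either way by over 3 SD of the maximum-effect control, in both duplicate plates, meaning non-specific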
HEK293 MPD ctr-1: counter-screen for TRPC6 inhibitors: effect in parental HEK293 cells; shares compounds with TRPC6 inh; 920 tested, 60% active; parental HEK293 membrane potential dye fluorescence; membrane potential signal change, % at 10 µM; AID 2780;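 active = membrane potential signal shifting up or down by more than 3 SD of buffer-only wells, on both duplicate plates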
HEK293 MPD ctr-2: parental HEK293 nonspecific activity of TRPC6 modulators. shares compounds with TRPC6 inh. membrane potential dye fluorescence. membrane potential signal change, % at 10 µM. 2,400 tested, 51% active. AID 488924;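 active = membrane potential signal moves up or down beyond 5 SD from buffer-only wells, on both duplicate plates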
HEK293 MPD ctr 2-2: second check of TRPC6 modulator effects in parental HEK293 cells; shares compounds with TRPC6 inh; membrane potential dye fluorescence; after compound, maximal acetylcholine stimulation; inhibition, % at 10 µM; 2,400 tested, 14% active; AID 488926;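 active = membrane potential signal drops by more than 5 SD from the mean control signal, in both duplicate plates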;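 note: plate controls were acetylcholine ECmax control wells for no effect and buffer only wells for full effect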
TRPC4/MOR mod: selectivity of TRPC6 modulators against mouse TRPC4. 2,400 tested, 69% active. percent change from control (negative = decrease, positive = increase), % at 10 µM. shares compounds with TRPC6 inh. HEK293 TRPC4/mu-opioid, membrane potential fluorescence;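 active = membrane potential signal moved up or down beyond 5 SD of buffer control wells, in both duplicate plates, actives on both sides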;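 note: plate controls were assay buffer wells for no effect and DAMGO maximal-effect wells for full effect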
TRPC4/MOR inh 2: second check of whether TRPC6 modulators also affect mouse TRPC4; shares compounds with TRPC6 inh; AID 488928; inhibition, % at 10 µM; HEK293 TRPC4/mu-opioid, membrane potential dye fluorescence; stimulated with maximal-effect DAMGO; 2,400 tested, 55% active;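 active = drop in membrane potential signal beyond 5 SD of the control wells in both duplicate plates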;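 note: TRPC4 counter screen for TRPC6 hits run under conditions tuned for TRPC6 not TRPC4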
TRPC6 inh conf: confirmation of mouse TRPC6 inhibitors. shares compounds with TRPC6 inh. HEK293-TRPC6, membrane potential dye, ACh-evoked depolarization. inhibition, % at 10 µM. 3,300 tested, 43% active. AID 488960;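 active = fluorescence ratio falls more than 5 SD below the full-stimulation control mean, in both duplicate runs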;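 note: integrated fluorescence ratio of peak minus minimum over baseline after agonist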
TRPC6 act confirm: confirmation of mouse TRPC6 activators; HEK293-TRPC6 membrane potential dye fluorescence, FDSS; shares compounds with TRPC6 inh; activation, % at 10 µM; 2,800 tested, 11% active; AID 488961;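 active = ratio signal rise beyond 5 SD above unstimulated control wells' mean, seen in both duplicate runs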;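 note: plate controls were buffer EC0 wells for no effect and acetylcholine ECmax response for full effect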
An asterisk follows results filed as active. Rows were chosen to be rich in hits. Some 2.3% of all compounds tested hit in one or more screens of this group.

Cc1nc2nc(SCC(=O)NCCCN3CCCC(C)C3)nn2c(C)c1Cc1ccccc1Cl (stereo unspecified) was read as TRPC4 block inactive, TRPC4 PAM inactive, TRPC6 inh -6.7*, TRPC4 agonist inactive, TRPC6 act inactive, HEK293 MPD ctr-2 inactive, HEK293 MPD ctr 2-2 inactive, TRPC4/MOR mod inactive, TRPC4/MOR inh 2 inactive and TRPC6 inh conf 49%*.
Screening Cc1ccc2ccc3cccnc3c2n1 returned TRPC4 block inactive, TRPC4 PAM inactive, TRPC6 inh -5.8*, TRPC4 agonist inactive, TRPC6 act inactive, HEK293 MPD ctr-2 -248%*, HEK293 MPD ctr 2-2 inactive, TRPC4/MOR mod -36%*, TRPC4/MOR inh 2 inactive, TRPC6 inh conf 44%* and TRPC6 act confirm inactive.
Screening CC(C)CCn1c(O)c(N=NC(=O)c2ccco2)c2ccccc21 returned TRPC4 block inactive, TRPC4 PAM inactive, TRPC6 inh inactive, TRPC4 agonist inactive and TRPC6 act inactive.
CCN(C(=O)C(C)Cl)c1ccccc1 (stereo unspecified) was read as TRPC4 block inactive, TRPC4 PAM inactive, TRPC6 inh inactive, TRPC4 agonist inactive and TRPC6 act inactive.
`Fc1cc(F)c(NC(=S)N2CCOCC2)c(F)c1` gave TRPC4 block inactive, TRPC4 PAM inactive, TRPC6 inh inactive, TRPC4 agonist inactive and TRPC6 act inactive.
For CCOC(=O)N1CCN(C(=O)CN2C(=O)COc3ccc(C(C)(C)C)cc32)CC1 the results were TRPC4 block inactive, TRPC4 PAM inactive, TRPC6 inh -6.3*, TRPC4 agonist inactive, TRPC6 act inactive, HEK293 MPD ctr-2 94%*, HEK293 MPD ctr 2-2 inactive, TRPC4/MOR mod 18%*, TRPC4/MOR inh 2 inactive and TRPC6 inh conf 54%*.
COc1ccc(OCc2nnc(SCC(=O)c3ccccc3)o2)cc1 was read as TRPC4 block inactive, TRPC4 PAM inactive, TRPC6 inh inactive, TRPC4 agonist inactive and TRPC6 act inactive.
`CCOc1cc(C(=S)N2CCC(O)CC2)ccc1OS(=O)(=O)c1ccc(Br)cc1` gave TRPC4 block inactive, TRPC4 PAM inactive, TRPC6 inh -8.4*, TRPC4 agonist inactive, TRPC6 act inactive, TRPC4 sel inh 2 inactive, TRPC4 spec inactive, HEK293 MPD ctr 2-1 inactive, HEK293 MPD ctr-1 inactive, TRPC6 inh conf inactive and TRPC6 act confirm inactive.
